Positions of bridges follow the written chain, without caps; N, C: chain ends. Residues, ends and D or L forms follow the SMILES beside them.
Tests used:
[1] = biological target: T1, Sodium channel protein type 5 subunit alpha (Homo sapiens, UniProt Q14524); assay: Inhibition of human Nav1.5 expressed in HEK293 cells by whole cell patch clamp electrophysiology method
Method in brief: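 Stable HEK293 line expressing human NaV1.5. Peptides were used only at >95% purity with the correct m/z, and were quantified by chemiluminescent nitrogen detection against a caffeine standard curve.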

[2] = biological target: Sodium channel protein type 9 subunit alpha (Homo sapiens, UniProt Q15858); assay: Inhibition of human Nav1.7 expressed in HEK293 cells by whole cell patch clamp electrophysiology method
[3] = biological target: T1, Sodium channel protein type 5 subunit alpha; assay: Inhibition of human Nav1.5 expressed in HEK293 cells assessed as inward peak current by ion-works quattro patch clamp electrophysiology method
Method in brief: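 Stable HEK293 line expressing human NaV1.5, recorded by population patch clamp on the IonWorks Quattro.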

T1 sequence (Q14524 whole entry): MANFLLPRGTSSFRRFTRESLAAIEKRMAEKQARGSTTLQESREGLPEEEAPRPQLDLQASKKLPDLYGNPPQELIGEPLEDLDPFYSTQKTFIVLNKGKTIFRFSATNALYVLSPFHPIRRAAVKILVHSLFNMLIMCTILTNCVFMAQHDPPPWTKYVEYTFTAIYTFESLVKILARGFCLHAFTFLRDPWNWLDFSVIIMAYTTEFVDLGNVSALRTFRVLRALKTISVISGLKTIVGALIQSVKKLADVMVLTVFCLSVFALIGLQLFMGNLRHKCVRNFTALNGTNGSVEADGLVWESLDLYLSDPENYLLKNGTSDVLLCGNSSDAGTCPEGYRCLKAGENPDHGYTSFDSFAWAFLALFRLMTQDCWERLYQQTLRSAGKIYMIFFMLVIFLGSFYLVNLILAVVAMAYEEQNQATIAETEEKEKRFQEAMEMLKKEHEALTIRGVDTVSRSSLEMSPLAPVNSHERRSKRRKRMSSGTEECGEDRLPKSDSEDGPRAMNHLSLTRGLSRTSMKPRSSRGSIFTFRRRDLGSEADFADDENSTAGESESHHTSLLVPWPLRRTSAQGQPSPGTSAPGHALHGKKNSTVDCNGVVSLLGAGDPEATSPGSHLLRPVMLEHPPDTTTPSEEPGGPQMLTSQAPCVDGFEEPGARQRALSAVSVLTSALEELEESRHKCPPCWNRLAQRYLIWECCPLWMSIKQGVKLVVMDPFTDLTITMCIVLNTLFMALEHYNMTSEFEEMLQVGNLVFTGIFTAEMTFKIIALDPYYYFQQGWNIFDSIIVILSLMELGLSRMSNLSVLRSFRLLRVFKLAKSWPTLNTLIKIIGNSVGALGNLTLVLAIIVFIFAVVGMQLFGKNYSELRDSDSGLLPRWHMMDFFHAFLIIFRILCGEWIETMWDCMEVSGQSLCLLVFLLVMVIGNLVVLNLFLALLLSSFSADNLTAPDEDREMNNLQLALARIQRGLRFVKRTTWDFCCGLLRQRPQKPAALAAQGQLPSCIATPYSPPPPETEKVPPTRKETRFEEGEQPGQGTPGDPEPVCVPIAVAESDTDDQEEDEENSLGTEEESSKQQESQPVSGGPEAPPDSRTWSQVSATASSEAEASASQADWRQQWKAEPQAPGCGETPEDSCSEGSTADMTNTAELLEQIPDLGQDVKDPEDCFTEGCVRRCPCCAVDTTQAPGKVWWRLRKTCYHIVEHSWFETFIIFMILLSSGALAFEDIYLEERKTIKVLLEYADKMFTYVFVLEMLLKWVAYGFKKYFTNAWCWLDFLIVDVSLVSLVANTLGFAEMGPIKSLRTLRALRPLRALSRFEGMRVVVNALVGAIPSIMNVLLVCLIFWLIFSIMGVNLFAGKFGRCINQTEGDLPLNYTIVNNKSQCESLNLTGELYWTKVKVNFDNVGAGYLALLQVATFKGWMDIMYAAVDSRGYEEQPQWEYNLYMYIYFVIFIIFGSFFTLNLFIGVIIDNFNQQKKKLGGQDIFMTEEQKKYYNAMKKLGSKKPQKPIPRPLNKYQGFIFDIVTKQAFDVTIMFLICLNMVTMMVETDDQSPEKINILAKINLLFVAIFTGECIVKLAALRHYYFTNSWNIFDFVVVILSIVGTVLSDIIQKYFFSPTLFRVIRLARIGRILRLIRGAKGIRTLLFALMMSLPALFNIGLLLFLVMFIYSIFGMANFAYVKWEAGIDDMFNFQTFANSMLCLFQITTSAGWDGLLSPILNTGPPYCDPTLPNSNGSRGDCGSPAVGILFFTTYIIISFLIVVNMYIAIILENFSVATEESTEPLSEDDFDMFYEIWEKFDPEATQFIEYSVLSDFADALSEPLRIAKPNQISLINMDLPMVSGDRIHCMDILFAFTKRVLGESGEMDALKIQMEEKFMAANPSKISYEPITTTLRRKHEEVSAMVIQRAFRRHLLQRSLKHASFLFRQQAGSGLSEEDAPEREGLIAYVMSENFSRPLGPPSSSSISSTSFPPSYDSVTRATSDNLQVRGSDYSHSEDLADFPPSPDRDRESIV
Sodium channel protein type 9 subunit alpha, sequence (Q15858 whole entry): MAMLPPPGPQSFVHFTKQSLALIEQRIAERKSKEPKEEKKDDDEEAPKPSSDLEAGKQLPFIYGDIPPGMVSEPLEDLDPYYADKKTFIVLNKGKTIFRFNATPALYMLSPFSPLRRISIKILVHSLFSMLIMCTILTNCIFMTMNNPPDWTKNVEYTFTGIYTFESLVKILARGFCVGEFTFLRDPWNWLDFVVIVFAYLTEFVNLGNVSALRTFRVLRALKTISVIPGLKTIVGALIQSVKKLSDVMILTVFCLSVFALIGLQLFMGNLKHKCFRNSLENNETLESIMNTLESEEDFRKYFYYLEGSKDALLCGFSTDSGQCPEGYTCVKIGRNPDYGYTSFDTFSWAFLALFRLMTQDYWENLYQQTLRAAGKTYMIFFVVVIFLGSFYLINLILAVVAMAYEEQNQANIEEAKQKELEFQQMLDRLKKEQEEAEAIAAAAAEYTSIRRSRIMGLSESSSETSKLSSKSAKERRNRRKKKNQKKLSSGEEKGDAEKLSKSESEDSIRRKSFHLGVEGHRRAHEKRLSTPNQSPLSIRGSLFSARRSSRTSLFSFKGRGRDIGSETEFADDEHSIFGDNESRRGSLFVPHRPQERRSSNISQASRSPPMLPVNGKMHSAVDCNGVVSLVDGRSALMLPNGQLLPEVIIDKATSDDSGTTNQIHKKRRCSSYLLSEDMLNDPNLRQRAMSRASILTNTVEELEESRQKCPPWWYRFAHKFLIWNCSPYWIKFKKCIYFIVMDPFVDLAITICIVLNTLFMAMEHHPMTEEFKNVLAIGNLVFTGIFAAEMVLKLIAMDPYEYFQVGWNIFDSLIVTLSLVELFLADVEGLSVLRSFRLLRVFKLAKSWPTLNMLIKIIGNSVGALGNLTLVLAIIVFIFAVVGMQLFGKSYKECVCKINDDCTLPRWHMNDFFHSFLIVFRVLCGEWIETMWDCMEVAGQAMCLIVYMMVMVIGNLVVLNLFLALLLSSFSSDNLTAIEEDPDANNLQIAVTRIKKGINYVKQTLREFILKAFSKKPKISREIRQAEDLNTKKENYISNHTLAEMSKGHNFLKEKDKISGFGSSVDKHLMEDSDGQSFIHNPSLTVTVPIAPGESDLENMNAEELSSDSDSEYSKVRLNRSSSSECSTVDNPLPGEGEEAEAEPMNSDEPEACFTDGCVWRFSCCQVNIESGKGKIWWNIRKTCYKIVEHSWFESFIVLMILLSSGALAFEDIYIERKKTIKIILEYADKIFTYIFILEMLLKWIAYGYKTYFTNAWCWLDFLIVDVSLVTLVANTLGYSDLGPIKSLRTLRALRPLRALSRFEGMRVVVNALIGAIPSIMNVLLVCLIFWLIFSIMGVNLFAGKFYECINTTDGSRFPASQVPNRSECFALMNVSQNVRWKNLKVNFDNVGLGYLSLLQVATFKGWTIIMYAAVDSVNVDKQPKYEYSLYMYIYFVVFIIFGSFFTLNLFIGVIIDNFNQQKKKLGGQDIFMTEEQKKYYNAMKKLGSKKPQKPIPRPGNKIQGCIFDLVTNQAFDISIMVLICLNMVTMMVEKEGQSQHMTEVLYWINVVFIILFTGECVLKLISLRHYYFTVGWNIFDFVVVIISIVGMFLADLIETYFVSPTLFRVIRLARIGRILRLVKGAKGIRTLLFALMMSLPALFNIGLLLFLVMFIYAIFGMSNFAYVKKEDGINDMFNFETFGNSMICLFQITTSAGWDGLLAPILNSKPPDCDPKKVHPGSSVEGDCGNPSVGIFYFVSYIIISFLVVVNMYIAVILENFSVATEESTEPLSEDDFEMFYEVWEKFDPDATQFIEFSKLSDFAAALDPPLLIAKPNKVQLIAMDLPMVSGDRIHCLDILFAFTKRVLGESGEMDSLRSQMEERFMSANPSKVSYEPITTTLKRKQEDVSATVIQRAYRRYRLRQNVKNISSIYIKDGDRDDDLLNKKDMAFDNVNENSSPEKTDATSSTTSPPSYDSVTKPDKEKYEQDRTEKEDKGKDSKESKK

SMILES | IC50 [1] | IC50 [2] | IC50 [3]
CC[C@H](C)[C@@H]1NC(=O)[C@@H]2CSSC[C@@H]3NC(=O)[C@H](C(C)C)NC(=O)[C@H](CC(C)C)NC(=O)[C@H](CC(N)=O)NC(=O)[C@@H]4CCCN4C(=O)[C@H](CCCNC(=N)N)NC(=O)[C@H](CSSC[C@H](NC(=O)[C@@H](N)CC(=O)O)C(=O)N[C@@H](CC(C)C)C(=O)NCC(=O)N[C@@H](Cc4ccccc4)C(=O)N[C@@H](CCSC)C(=O)N[C@@H](CCCNC(=N)N)C(=O)N[C@@H](CCCCN)C(=O)N2)NC(=O)[C@H](CSSC[C@@H](C(=O)N[C@@H](CCCCN)C(=O)N[C@@H](Cc2ccc(O)cc2)C(=O)N[C@H](C(=O)N[C@@H](Cc2ccccc2)C(=O)N[C@@H](Cc2c[nH]c4ccccc24)C(N)=O)C(C)C)NC(=O)[C@H](Cc2c[nH]c4ccccc24)NC(=O)[C@H](CCCCN)NC(=O)[C@H](Cc2c[nH]cn2)NC(=O)[C@H]([C@@H](C)O)NC(=O)[C@H](CCCNC(=N)N)NC(=O)[C@H](CO)NC3=O)NC(=O)[C@H](CCCCN)NC(=O)[C@H](CC(=O)O)NC(=O)[C@H](CC(N)=O)NC(=O)[C@H](CC(=O)O)NC(=O)[C@@H]2CCCN2C1=O | 2700 nM | 10 nM | > 5000 nM
CC[C@H](C)[C@@H]1NC(=O)[C@@H]2CSSC[C@@H]3NC(=O)[C@H](C(C)C)NC(=O)[C@H](CC(C)C)NC(=O)[C@H](CC(N)=O)NC(=O)[C@@H]4CCCN4C(=O)[C@H](CCCNC(=N)N)NC(=O)[C@H](CSSC[C@H](NC(=O)[C@@H](N)CC(=O)O)C(=O)N[C@@H](CCC(=O)O)C(=O)NCC(=O)N[C@@H](Cc4ccccc4)C(=O)N[C@@H](CCSC)C(=O)N[C@@H](CCCNC(=N)N)C(=O)N[C@@H](CCCCN)C(=O)N2)NC(=O)[C@H](CSSC[C@@H](C(=O)N[C@@H](CCCCN)C(=O)N[C@@H](Cc2ccc(O)cc2)C(=O)N[C@H](C(=O)N[C@@H](Cc2ccccc2)C(N)=O)C(C)C)NC(=O)[C@H](Cc2c[nH]c4ccccc24)NC(=O)[C@H](CCCCN)NC(=O)[C@H](Cc2cnc[nH]2)NC(=O)[C@H]([C@@H](C)O)NC(=O)[C@H](CCCNC(=N)N)NC(=O)[C@H](CO)NC3=O)NC(=O)[C@H](CCCCN)NC(=O)[C@H](CC(=O)O)NC(=O)[C@H](CC(N)=O)NC(=O)[C@H](CC(=O)O)NC(=O)[C@@H]2CCCN2C1=O (H-DCEGFMRKCIPDNDKCCRPNLVCSRTHKWCKYVF-NH2; disulfide 2-17, 9-23, 16-30) | – | – | > 5000 nM

— BindingDB's records for doi:10.1021/acs.jmedchem.5b01947 (Amgen, 2016)
